This is an account of results in ChEMBL document CHEMBL5380852, “N'-Phenylacetohydrazide Derivatives as Potent Ebola Virus Entry Inhibitors with an Improved Pharmacokinetic Profile” (J Med Chem, 2023).

A short description of data set [1]: AUClast in BALB/c mouse brain at 50 mg/kg, po measured upto 24 hrs by LC-MS/MS method. Type of data set: ADME, organism-based. Also noted: dose 50 mg/kg, time < 24 hrs, route po. The conditions noted are these: in vivo. In outline: (§1)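 Male BALB/c mice aged 8–12 weeks (20–35 g) received one dose in a solution of 90% PBS pH 7.4, 5% solutol HS-15 and 5% NMP: 10 mg/kg i.p. or 50 mg/kg p.o. Three mice per time point, sampled up to 24 h. Plasma and brain were taken at each point and assayed by LC–MS/MS. Parameters came from noncompartmental analysis.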

Data set [2] in a line: Selectivity index, ratio of CC50 for human HeLa cells to EC50 for pseudotyped Ebola virus infected in HeLa cells. The conditions noted are these: read-out: Ratio CC50/EC50. It counts as toxicity, cell-based.
Data set [3] can be described thus: Selectivity index, ratio of CC50 for african green monkey Vero E6 cells to EC50 for wild type Zaire EBOV mayinga. It counts as cell-based, Vero C1008. The conditions noted are these: read-out: Ratio CC50/EC50.
The nature of data set [4]: Inhibition of EBOV-GP to human C-terminal Flag tagged NPC1 protein protein interaction at 50 uM by ELISA. The gist of the method: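 GP particles were cleaved with thermolysin (250 μg/mL, 1 h, 37 °C; stopped with 1 mM phosphoramidon) and captured on plates by anti-GP mAb KZ52. Purified Flag-tagged human NPC1 domain C (10 μg/mL), expressed in HEK293T, was added with or without compound at 50 μM. Bound protein was detected with anti-Flag-HRP and TMB at 450 nm, n = 3.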

Data set [5] is described as follows: Tmax in BALB/c mouse plasma at 10 mg/kg, ip measured upto 24 hrs by LC-MS/MS method. The conditions noted are these: in vivo. Type of data set: ADME, organism-based. In outline:
as §1

A short description of data set [6]: Tmax in BALB/c mouse plasma at 50 mg/kg, po measured upto 24 hrs by LC-MS/MS method. It counts as ADME, organism-based. To be noted: in vivo. In outline:
as §1

A short description of data set [7]: Tmax in BALB/c mouse brain at 10 mg/kg, ip measured upto 24 hrs by LC-MS/MS method. Type of data set: ADME, organism-based. The conditions noted are these: in vivo. The gist of the method:
as §1

Data set [8] can be described thus: Tmax in BALB/c mouse brain at 50 mg/kg, po measured upto 24 hrs by LC-MS/MS method. Type of data set: ADME, organism-based. The conditions noted are these: in vivo. The gist of the method: as §1
Data set [9] is described as follows: Cmax in BALB/c mouse plasma at 50 mg/kg, po measured upto 24 hrs by LC-MS/MS method. It counts as ADME, organism-based. The arrangement: dose 50 mg/kg, time < 24 hrs, route po. To be noted: in vivo. In outline:
as §1

A short description of data set [10]: Cmax in BALB/c mouse brain at 50 mg/kg, po measured upto 24 hrs by LC-MS/MS method. The conditions noted are these: in vivo. Also noted: time < 24 hrs, dose 50 mg/kg, route po. It counts as ADME, organism-based. The gist of the method: as §1
A short description of data set [11]: AUClast in BALB/c mouse plasma at 10 mg/kg, ip measured upto 24 hrs by LC-MS/MS method. Type of data set: ADME, organism-based. To be noted: in vivo. The arrangement: dose 10 mg/kg, time < 24 hrs, route ip. The gist of the method:
as §1

The nature of data set [12]: AUClast in BALB/c mouse plasma at 50 mg/kg, po measured upto 24 hrs by LC-MS/MS method. Also noted: time < 24 hrs, dose 50 mg/kg, route po. The conditions noted are these: in vivo. Type of data set: ADME, organism-based. The gist of the method: as §1
Data set [13] can be described thus: AUClast in BALB/c mouse brain at 10 mg/kg, ip measured upto 24 hrs by LC-MS/MS method. To be noted: in vivo. Type of data set: ADME, organism-based. Also noted: time < 24 hrs, dose 10 mg/kg, route ip. In outline:
as §1

The nature of data set [14]: Cmax in BALB/c mouse plasma at 10 mg/kg, ip measured upto 24 hrs by LC-MS/MS method. Type of data set: ADME, organism-based. The arrangement: dose 10 mg/kg, time < 24 hrs, route ip. To be noted: in vivo. The gist of the method:
as §1

Data set [15] can be described thus: Cmax in BALB/c mouse brain at 10 mg/kg, ip measured upto 24 hrs by LC-MS/MS method. It counts as ADME, organism-based. The conditions noted are these: in vivo. Also noted: time < 24 hrs, dose 10 mg/kg, route ip. In outline:
as §1

For another data set, the system named is Ebolavirus. Briefly: Antiviral activity against pseudotyped Ebola virus infected in HeLa cells preincubated for 1 hr followed by viral infection and measured after 48 hrs by steady-glo luciferase assay. Type of data set: functional, organism-based. To be noted: Orthoebolavirus. The gist of the method:
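HeLa cells (2×10^4/well; DMEM, 10% FBS, 1% L-glutamine, 37 °C, 5% CO2) were pretreated with compound for 1 h at 37 °C, then given 5000 TCID50 of HIV-luciferase lentivirus pseudotyped with EBOV-GP. After 48 h, cells were washed, lysed and luciferase read. Primary screen was at 10 μM final. […] EC50 is the mean of three independent experiments, from normalized dose–response fits with 95% CI.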

Data set [16] can be described thus: Cytotoxicity against human HeLa cells assessed as reduction in cell viability incubated for 24 hrs by MTS assay. Type of data set: toxicity, cell-based. The gist of the method:
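HeLa cells (2×10^4/well) were grown in DMEM with 10% FBS and exposed to compound at 0–200 μM for 24 h. Viability was read by MTS reduction at 490 nm, as a percentage of untreated cells, and CC50 was derived.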

The source made the active and inactive calls. The calls are words filed in the database; no cut-off is given here.

In the case of `O=C(CCNCCN1CCN(Cc2ccccc2)CC1)NN(c1ccccc1)c1ccccc1`, the AUClast in data set [1] came out at 7109.56 ng·h/mL; in [11], 83.83 ng·h/mL; in data set [12], 152.76 ng·h/mL; in [13], 3886.74 ng·h/mL. Also, the values for the selectivity ratio in data set [2] and in data set [3] were 274 and 13.1, respectively. The inhibition entry in [4] is “Active”. In addition, the time to peak (Tmax) in [5] is 4.8 min; in [6], 15 min; in data set [7], 8 h; in data set [8] it was 24 h. Also, the maximum concentration (Cmax) is 93.62 ng/mL in [9] and 341.33 ng/mL in data set [10].

On to `O=C(CCNCCC1CCN(Cc2ccccc2)CC1)NN(c1ccccc1)c1ccccc1`, for which the results for the selectivity ratio in [2] and in data set [3] were 115 and 31.5, respectively. For the same compound, the Tmax was 4.8 min in data set [5], 15 min in data set [6], 8 h in data set [7] and 4 h in [8]. In addition, the Cmax in data set [14] came out at 283.42 ng/mL; in [15], 51.03 ng/mL. Further, the AUClast in [11] is 559.47 ng·h/mL; in data set [13] it was 1142.02 ng·h/mL.

In the case of `CN(C)CCOc1ccc(/C(=C(/CCCl)c2ccccc2)c2ccccc2)cc1` [TOREMIFENE], in the data set on Ebolavirus, a half-maximal effect (EC50) was put at 70 nM. Moreover, in data set [16], the half-maximal cytotoxic concentration (CC50) at 24 h is more than 100 µM.
